One block for each compound: values may come before it.
Tests used:
[1] = test system: EGFR/GRB2 PPI; conditions: cited from earlier work
[2] = Parallel artificial membrane permeability assay; format: in vitro ADME; conditions: PAMPA, 1% egg lecithin in n-dodecane
Summary of the method: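 Artificial membrane of 1% egg lecithin in n-dodecane. Test compound at 500 μM added to the donor side; incubated 5 h at room temperature. Compound in the receiving solution quantified by HPLC. Percent transport (%T) and apparent permeability coefficient (Papp, cm·s−1) calculated from previously reported equations; values given with SD.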

[3] = target: full-length human GRB2 (EGFR/GRB2 PPI) (Homo sapiens, UniProt P62993); format: binding

SMILES: NC(=O)C[C@@H]1NC(=O)C2(CCCCC2)NC(=O)[C@@H](CC(=O)O)[C@@H](c2ccc(CP(=O)(O)O)cc2)/C=C/C[C@@H](Cc2cccc3ccccc23)CNC1=O [Compound 4]
IC50 [1]: 2 nM

SMILES: CC(=O)N[C@@H](Cc1ccc(OP(=O)(O)O)cc1)C(=O)NC1(C(=O)N[C@@H](CC(N)=O)C(=O)NCCCc2cccc3ccccc23)CCCCC1 [Compound 2]
IC50 relative to compound 1 [1]: two orders of magnitude lower than 1

Second part, the compound after the results:

permeability through the artificial membrane (in words) [2]: good permeability
SMILES: NC(=O)C[C@@H]1NC(=O)C2(CCCCC2)NC(=O)C[C@@H](c2ccc(CC(=O)O)cc2)/C=C/C[C@@H](Cc2cccc3ccccc23)CNC1=O [Compound 7]

Ki [3]: > 20000 nM
SMILES: COC(=O)Cc1ccc([C@H]2/C=C/C[C@@H](Cc3cccc4ccccc34)CNC(=O)[C@H](CC(N)=O)NC(=O)C3(CCCCC3)NC(=O)C2)cc1 [Compound 8]

permeability through the artificial membrane (in words) [2]: poor permeability
SMILES: NC(=O)C[C@@H]1NC(=O)C2(CCCCC2)NC(=O)C[C@@H](c2ccc(CP(=O)(O)O)cc2)/C=C/C[C@@H](Cc2cccc3ccccc23)CNC1=O [Compound 3]
